Test results published in ChEMBL document CHEMBL2429849, “Substrate-based fragment identification for the development of selective, nonpeptidic inhibitors of striatal-enriched protein tyrosine phosphatase” (J Med Chem, 2013).
The source made the active and inactive calls. The calls are words filed in the database; no cut-off is given here.

Legend:
[1] = target: T1, Tyrosine-protein phosphatase non-receptor type 5 (Rattus norvegicus) (UniProt P35234); test: Inhibition of STEP in Sprague-Dawley rat embryo primary cortical neurons assessed as phosphorylation of GluN2B at 0.1 to 10 uM after 1 hr by Western blot analysis; settings: Cerebral cortex neuron
T1 sequence (whole entry): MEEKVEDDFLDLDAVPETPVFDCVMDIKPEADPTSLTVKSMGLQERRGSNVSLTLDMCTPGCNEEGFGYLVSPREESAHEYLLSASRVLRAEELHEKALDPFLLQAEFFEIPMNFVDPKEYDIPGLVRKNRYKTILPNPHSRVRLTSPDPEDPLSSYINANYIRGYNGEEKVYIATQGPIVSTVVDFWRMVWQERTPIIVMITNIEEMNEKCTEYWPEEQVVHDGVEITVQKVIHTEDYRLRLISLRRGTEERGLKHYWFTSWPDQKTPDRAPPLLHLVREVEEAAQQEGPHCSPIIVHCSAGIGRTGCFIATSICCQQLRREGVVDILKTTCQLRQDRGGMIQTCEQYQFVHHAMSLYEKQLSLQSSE
Procedure, shortened: (§1)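 E18 rat cortical neurons were trypsin-dissociated and plated on poly-D-lysine in Neurobasal with 2% B27, then grown 18–21 days at 37 °C. Compound was added at final 0, 0.1, 1 or 10 μM (0.1% DMSO) for 1 h at 37 °C. Cells were lysed in RIPA with protease/phosphatase inhibitors and protein measured by BCA. Phospho and total proteins were blotted by SDS-PAGE, with antibodies overnight at 4 °C and chemiluminescent detection.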

[2] = species on record: Homo sapiens; test: Selectivity ratio of Ki for human CD45 to Ki for human STEP
Procedure, shortened: (§2)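 STEP, CD45, LAR and TC-PTP used pNPP (500 μM) in imidazole/NaCl pH 7.0 with Triton X-100, read at 405 nm for 20 min. MKP5 used DiFMUP in Tris-HCl pH 8.0. The enzyme's own pNPP KM was used in analysis; ratio of the Ki values.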

[3] = target: T2, Tyrosine-protein phosphatase non-receptor type 2 (Homo sapiens, UniProt P17706); test: Inhibition of human TC-PTP using pNPP as substrate after 5 mins by spectrophotometric plate reader analysis
T2 sequence (P17706 whole entry): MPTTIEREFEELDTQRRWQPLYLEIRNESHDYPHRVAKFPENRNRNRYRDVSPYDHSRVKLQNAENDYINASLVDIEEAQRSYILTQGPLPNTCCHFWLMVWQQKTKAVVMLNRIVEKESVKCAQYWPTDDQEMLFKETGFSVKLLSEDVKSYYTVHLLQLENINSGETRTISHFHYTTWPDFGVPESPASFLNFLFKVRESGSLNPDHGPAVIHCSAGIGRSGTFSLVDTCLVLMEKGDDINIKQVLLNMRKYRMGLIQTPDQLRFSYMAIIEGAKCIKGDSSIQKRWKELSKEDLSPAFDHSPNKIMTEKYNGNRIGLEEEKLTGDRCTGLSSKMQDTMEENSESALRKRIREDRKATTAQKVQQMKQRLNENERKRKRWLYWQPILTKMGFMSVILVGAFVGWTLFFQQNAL
Procedure, shortened: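 Selectivity assay using the STEP Ki protocol. Enzyme was preincubated 5 min at 27 °C with two- or three-fold inhibitor serial dilutions in DMSO, in imidazole/NaCl buffer at pH 7.0 with 0.01% Triton X-100 and 5 mM DTT. Reaction started with pNPP (500 μM in assay), read continuously at 405 nm for 20 min. Ki came from nonlinear regression of substrate-velocity curves, using this enzyme's pNPP KM; at least duplicate.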

[4] = target: Receptor-type tyrosine-protein phosphatase F (Homo sapiens, UniProt P10586); test: Inhibition of human LAR using pNPP as substrate after 5 mins by spectrophotometric plate reader analysis
Receptor-type tyrosine-protein phosphatase F, sequence (P10586 whole entry): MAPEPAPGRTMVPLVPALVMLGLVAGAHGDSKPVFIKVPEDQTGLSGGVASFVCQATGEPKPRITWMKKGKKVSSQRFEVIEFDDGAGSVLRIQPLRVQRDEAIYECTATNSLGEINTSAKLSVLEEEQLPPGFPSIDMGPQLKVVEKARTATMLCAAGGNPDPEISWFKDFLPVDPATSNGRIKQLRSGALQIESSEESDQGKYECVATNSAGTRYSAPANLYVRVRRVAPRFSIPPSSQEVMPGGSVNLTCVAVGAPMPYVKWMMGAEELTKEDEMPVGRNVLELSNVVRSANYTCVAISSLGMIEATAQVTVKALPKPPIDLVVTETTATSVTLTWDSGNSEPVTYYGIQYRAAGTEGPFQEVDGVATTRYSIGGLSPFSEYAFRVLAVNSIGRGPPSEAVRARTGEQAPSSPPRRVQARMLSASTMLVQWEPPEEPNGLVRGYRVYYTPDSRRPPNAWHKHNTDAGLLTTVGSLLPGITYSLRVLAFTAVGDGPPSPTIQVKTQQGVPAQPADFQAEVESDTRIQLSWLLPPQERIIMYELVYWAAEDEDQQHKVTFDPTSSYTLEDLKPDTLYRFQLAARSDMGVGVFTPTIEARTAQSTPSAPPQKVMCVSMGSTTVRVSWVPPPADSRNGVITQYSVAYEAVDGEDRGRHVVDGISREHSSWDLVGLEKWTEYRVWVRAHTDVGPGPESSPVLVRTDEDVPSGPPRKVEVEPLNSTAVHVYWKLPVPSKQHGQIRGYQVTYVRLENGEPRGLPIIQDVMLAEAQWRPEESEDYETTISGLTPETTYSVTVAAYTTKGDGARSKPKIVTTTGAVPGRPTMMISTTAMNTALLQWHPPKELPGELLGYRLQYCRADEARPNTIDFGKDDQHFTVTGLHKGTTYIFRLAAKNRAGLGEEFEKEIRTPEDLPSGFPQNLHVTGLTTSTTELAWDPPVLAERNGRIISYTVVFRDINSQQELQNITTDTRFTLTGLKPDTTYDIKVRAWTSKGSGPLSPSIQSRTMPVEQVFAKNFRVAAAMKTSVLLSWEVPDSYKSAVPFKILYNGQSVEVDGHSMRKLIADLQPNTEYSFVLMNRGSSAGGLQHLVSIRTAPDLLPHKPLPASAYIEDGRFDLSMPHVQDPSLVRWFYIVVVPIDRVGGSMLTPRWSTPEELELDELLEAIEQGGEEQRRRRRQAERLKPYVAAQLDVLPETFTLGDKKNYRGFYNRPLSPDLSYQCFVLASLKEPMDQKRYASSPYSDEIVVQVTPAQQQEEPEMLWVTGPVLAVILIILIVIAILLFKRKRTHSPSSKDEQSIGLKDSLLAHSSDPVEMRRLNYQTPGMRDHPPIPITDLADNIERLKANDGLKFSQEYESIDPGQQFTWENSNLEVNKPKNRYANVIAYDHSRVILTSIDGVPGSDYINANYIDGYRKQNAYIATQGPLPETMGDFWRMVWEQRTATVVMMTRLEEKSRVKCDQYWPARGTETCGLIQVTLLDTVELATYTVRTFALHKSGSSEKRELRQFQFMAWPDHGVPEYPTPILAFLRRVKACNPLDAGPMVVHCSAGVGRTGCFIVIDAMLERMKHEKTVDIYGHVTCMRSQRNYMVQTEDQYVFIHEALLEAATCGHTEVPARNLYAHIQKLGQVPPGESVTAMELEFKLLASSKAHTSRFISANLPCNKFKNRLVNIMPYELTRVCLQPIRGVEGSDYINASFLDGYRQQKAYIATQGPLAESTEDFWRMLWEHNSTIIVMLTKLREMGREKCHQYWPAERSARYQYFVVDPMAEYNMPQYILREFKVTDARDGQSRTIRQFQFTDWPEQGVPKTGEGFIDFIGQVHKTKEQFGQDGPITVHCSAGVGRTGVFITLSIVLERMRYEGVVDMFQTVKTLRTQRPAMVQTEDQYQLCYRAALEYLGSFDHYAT
Procedure, shortened: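 Enzyme preincubated 5 min at 27 °C with serially diluted inhibitor (from DMSO) in imidazole/NaCl buffer pH 7.0 with 0.01% Triton X-100 and 5 mM DTT. Started with pNPP (500 μM in assay) and read at 405 nm for 20 min. The pNPP KM was measured for each enzyme. Ki from nonlinear regression of substrate–velocity curves at several inhibitor levels; at least duplicate.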

[5] = target: T1, Tyrosine-protein phosphatase non-receptor type 5 (Rattus norvegicus); test: Inhibition of STEP in Sprague-Dawley rat embryo primary cortical neurons assessed as phosphorylation of ERK1/2 at 0.1 to 10 uM after 1 hr by Western blot analysis; settings: Cerebral cortex neuron; procedure, shortened: as §1
[6] = species on record: Homo sapiens; test: Selectivity ratio of Ki for human TC-PTP to Ki for human STEP; procedure, shortened: as §2
[7] = target: T3, Tyrosine-protein phosphatase non-receptor type 5 (Homo sapiens, UniProt P54829); test: Inhibition of human STEP using pNPP as substrate after 5 mins by spectrophotometric plate reader analysis
T3 sequence (P54829 whole entry): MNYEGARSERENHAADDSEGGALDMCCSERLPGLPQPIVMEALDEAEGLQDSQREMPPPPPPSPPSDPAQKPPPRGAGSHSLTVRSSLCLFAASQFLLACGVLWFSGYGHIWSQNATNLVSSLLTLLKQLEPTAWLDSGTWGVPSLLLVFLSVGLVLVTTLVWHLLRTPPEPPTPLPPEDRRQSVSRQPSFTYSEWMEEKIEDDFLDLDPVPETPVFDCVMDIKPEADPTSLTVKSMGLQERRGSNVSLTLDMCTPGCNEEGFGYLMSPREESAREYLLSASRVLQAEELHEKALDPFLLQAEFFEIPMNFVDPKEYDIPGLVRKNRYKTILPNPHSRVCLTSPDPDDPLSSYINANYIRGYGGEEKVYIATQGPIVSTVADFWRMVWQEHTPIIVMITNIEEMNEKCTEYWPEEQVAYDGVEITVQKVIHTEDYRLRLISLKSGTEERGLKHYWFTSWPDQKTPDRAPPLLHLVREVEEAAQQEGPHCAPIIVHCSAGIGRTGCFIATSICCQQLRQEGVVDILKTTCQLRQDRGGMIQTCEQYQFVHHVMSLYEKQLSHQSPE

Row | SMILES | inhibition [1] | Ratio Ki [2] | Ki [3] | Ki [4] | inhibition [5] | Ratio Ki [6] | Ki [7]
1 | O=P(O)(O)[C@H](O)c1ccc(-c2cccc([C@H](O)c3ccc(Cl)c(Cl)c3)c2)cc1 | Active | 35 | 170 µM | 390 µM | Active | 22 | 7.8 µM
2 | O=P(O)(O)[C@H](O)c1ccc(-c2cccc([C@@H](O)c3ccc(Cl)c(Cl)c3)c2)cc1 | Active | 38 | 164 µM | 360 µM | Active | 18 | 8.9 µM
